Measurements from different studies.
Protocols differ between the studies behind these lines.
EGFR L858R: Epidermal growth factor receptor (EGFR, Homo sapiens, UniProt P00533, L858R)
EGFR T790M: Epidermal growth factor receptor (EGFR, Homo sapiens, UniProt P00533, T790M)
EGFR del746-750: Epidermal growth factor receptor (EGFR, Homo sapiens, UniProt P00533, del746-750)
EGFR G719S: Epidermal growth factor receptor (EGFR, Homo sapiens, UniProt P00533, G719S)
EGFR: Epidermal growth factor receptor (EGFR, Homo sapiens, UniProt P00533)
EGFR L861Q: Epidermal growth factor receptor (EGFR, Homo sapiens, UniProt P00533, L861Q)

Structure (SMILES)	target	test	conditions	remaining binding [%]
CN(C)c1ncnc(-c2ccc3nc(Nc4cc(CN5CCN(C(=O)CC(F)(F)F)CC5)ccn4)[nH]c3c2)c1Cl	Epidermal growth factor receptor (EGFR, Homo sapiens, UniProt P00533, L858R/T790M)	cell-free assay, competition with immobilised ligand	1 µM	82
Cc1cnn2ncc(-c3ccnc(N(C)C)n3)c2c1	EGFR L858R	binding	1 µM	100
CNCc1ccccc1-c1csc([C@H](C)Nc2nc(C)nc3cc(OC)c(OC)cc23)c1	Epidermal growth factor receptor (EGFR, Homo sapiens, UniProt P00533, G719C)	cell-free assay, competition with immobilised ligand	1 µM	85
O=C(NCC1CCOCC1)c1n[nH]cc1NC(=O)c1c(F)cccc1F	EGFR T790M	binding, competition with immobilised ligand	1 µM	93
COc1ncc2cc3ccccc3nc2c1C#N	EGFR del746-750	cell-free assay, competition with immobilised ligand	5 µM	87
O=C(c1ccc(Nc2ncc(Cl)c(-c3ccc(Cl)s3)n2)cc1)N1CCC(N2CCCC2)CC1	EGFR del746-750	binding, competition with immobilised ligand	1 µM	90
CN1CCN(c2ccc(Nc3nccc(-c4ccccc4)n3)cc2C(F)(F)F)CC1	EGFR G719S	binding	10 µM	98
CCN1CCN(Cc2ccc(C(=O)Nc3ccc(C)c(Oc4ccc5c(c4)CC(=O)N5)c3)cc2C(F)(F)F)CC1	EGFR del746-750	binding, competition with immobilised ligand	1 µM	99
c1cnn2ncc(-c3ccnc(N4CCC45COC5)n3)c2c1	EGFR	binding	1 µM	100
C[C@@H]1CN(c2cc(-c3n[nH]c4ccc(OC5(C)CC5)cc34)ncn2)C[C@H](C)O1	EGFR L858R	cell-free assay, competition with immobilised ligand	0.1 µM	82
C[C@@H]1CCN(c2nccc(-c3cnn4ncccc34)n2)C1	EGFR L861Q	binding	1 µM	92
COc1ccc2c(c1)O[C@H](c1ccc(OC)c(OC)c1)C[C@@H]2NC(=O)C1(c2ccc3c(c2)OC(F)(F)O3)CC1	EGFR L858R	cell-free assay, competition with immobilised ligand	1 µM	100
CC1CCCN1c1nccc(-c2cnn3ncccc23)n1 (centres unmarked)	EGFR T790M	binding	1 µM	100
CSc1cccnc1N1CCN(Cc2nc3ccccc3[nH]2)CC1	EGFR L858R	cell-free assay, competition with immobilised ligand	1 µM	100
CN(C)c1ncc(F)c(-c2cnn3ncccc23)n1	EGFR	binding	1 µM	82
Cc1cnc(Nc2ccc(C(=O)N3CCC(N4CCCC4)CC3)cc2)nc1-c1cc2ccccc2s1	EGFR L858R	binding, competition with immobilised ligand	1 µM	72
COc1cnc(Nc2cccc(S(N)(=O)=O)c2)nc1N1CCN(c2ccccc2)CC1	Epidermal growth factor receptor (EGFR, Homo sapiens, UniProt P00533, A750P/del747-749)	binding, competition with immobilised ligand	1 µM	100
O=C(N[C@H]1CCCCC/C=C\C2C[C@@]2(C(=O)O)NC(=O)[C@@H]2C[C@@H](Oc3ccncc3)CN2C1=O)OC1CCCC1 (some centres unmarked)	EGFR del746-750	cell-free assay, competition with immobilised ligand	1 µM	78
O=C(NCCCN1CCOCC1)c1ccc(Nc2ncc(Cl)c(-c3ccc(Cl)s3)n2)cc1	EGFR G719S	binding, competition with immobilised ligand	1 µM	100
CNC(=O)[C@@H]1CC[C@@H](n2c(-c3ccc4cnccc4c3)nc3ccc(C(=O)NCc4cccc(C(N)=O)c4)cc32)C1	EGFR G719S	binding, competition with immobilised ligand	1 µM	100
Cc1c(-c2ccccc2)oc2c(C(=O)OCCN3CCCCC3)cccc2c1=O	EGFR	cell-free assay, competition with immobilised ligand	10 µM	88
N[C@H]1CCN(c2nccc(-c3cnn4ncccc34)n2)C1	EGFR L861Q	binding	1 µM	81
Cc1cc(C)c(-n2ccn3nc(-c4cccnc4)cc23)cc1NC(=O)c1cc(C#N)cc(S(F)(F)(F)(F)F)c1	EGFR L861Q	cell-free assay, competition with immobilised ligand	0.1 µM	91.1
